Our source for the CC50 values is ChEMBL document CHEMBL1157311, “Aurilides B and C, cancer cell toxins from a Papua New Guinea collection of the marine cyanobacterium Lyngbya majuscula” (2006).

Test [1] can be described thus: Cytotoxicity against mouse Neuro2a cells after 48 hrs by MTT assay. It is filed as functional. As to conditions: N2a, read-out: LC50 (the source's name). An outline of the steps: (§1)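 Cells seeded at 6000/well and grown 24 h, then given test chemicals dissolved in DMSO and diluted in serum-free medium (DMSO under 0.5% final). Viability read by MTT reduction after 48 h exposure; LC50 reported. Method follows Alley et al.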
In general terms: Tetrazolium dyes change colour on reduction, which living cells bring about.

Test [2] relates to NCI-H460. The test is described as follows: Cytotoxicity against human NCI-H460 cells after 48 hrs by MTT assay. It is filed as functional. As to conditions: NCI-H460, 48 h, read-out: LC50 (the source's name). An outline of the steps:
as §1

As to `CC/C=C(\C)[C@H]1OC(=O)[C@H](C)N(C)C(=O)[C@H](C(C)C)NC(=O)CN(C)C(=O)[C@H]([C@H](C)CC)N(C)C(=O)[C@H](C(C)C)NC(=O)[C@@H](C(C)C)OC(=O)/C(C)=C/C[C@H](O)[C@@H]1C` [AURILIDE C], the CC50 in test [1] was 0.05 µM; in test [2], 0.13 µM.
